{
  "source": "paper PMC4230322",
  "about": "(Biochemistry, 2014)",
  "key": {"[1]": {"target": "T1, SULT1A1 (Homo sapiens, UniProt P50225)", "T1 sequence (P50225 whole entry)": "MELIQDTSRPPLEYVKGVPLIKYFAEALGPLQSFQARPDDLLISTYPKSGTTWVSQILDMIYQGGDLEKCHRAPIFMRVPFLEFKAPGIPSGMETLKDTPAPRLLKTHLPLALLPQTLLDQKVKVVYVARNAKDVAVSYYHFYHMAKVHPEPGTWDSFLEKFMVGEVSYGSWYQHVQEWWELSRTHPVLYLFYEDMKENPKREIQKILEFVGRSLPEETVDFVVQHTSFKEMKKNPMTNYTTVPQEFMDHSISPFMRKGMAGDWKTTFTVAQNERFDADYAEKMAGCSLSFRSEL", "assay": "Equilibrium binding of TAM and 1-HP to SULT1A1 forms E, E·PAP, E·", "method_in_brief": "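Acceptor titrated into SULT1A1 (0.05–10 μM dimer) with PAP 0–500 μM, MgCl2 5.0 mM, NaPO4 (25 or 50 mM), pH 7.2, 25 ± 2 °C. Intrinsic fluorescence read at λex 290 nm, λem 345 nm. Free enzyme had no PAP; 0.50 mM PAP saturates both sites; singly bound form used 9.0 μM dimer with 9.0 μM PAP. Biphasic phases fitted separately. Triplicates averaged; least-squares single-site fit.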"}, "[2]": {"target": "T1, SULT1A1", "assay": "Initial rate of 1-HP sulfonation by SULT1A1", "assay_type": "biochemical", "method_in_brief": "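Recombinant SULT1A1 at 1.0 nM dimer with MgCl2 5.0 mM and NaPO4 50 mM, pH 7.2, 25 ± 2 °C. Reactions started with PAPS: 2.0 μM saturates both sites, 0.30 μM only the first. Acceptor 8.0–200 nM. Product fluorescence read at λex 320 nm, λem 380 nm. […]. Duplicates; weighted least-squares fit in double-reciprocal form.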"}, "[3]": {"target": "T1, SULT1A1", "conditions": "PAP bound to SULT1A1, in favor of pore closure; cited from earlier work"}, "[4]": {"target": "T1, SULT1A1", "assay": "Pre-steady-state PAPS binding", "conditions": "for Kd: read-out: koff/kon", "method_in_brief": "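Stopped-flow, excitation 290 nm, emission above 330 nm. Enzyme solution (MgCl2 5.0 mM, NaPO4, pH 7.2, 25 ± 2 °C) mixed 1:1 with PAPS solution. High-affinity site: 30 nM dimer. Low-affinity site: 2.0 μM dimer pre-equilibrated with PAPS, then mixed with higher PAPS. Pseudo-first-order; three curves per concentration (each 8–10 shots) at four PAPS levels. Single-exponential kobs; kon from slope, koff from intercept.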"}, "[5]": {"target": "T1, SULT1A1", "assay": "Equilibrium binding of PAPS to SULT1A1", "conditions": "for Kd: pH 7.2, 25 °C", "method_in_brief": "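Human SULT1A1, codon-optimised, expressed in E. coli BL21(DE3) with a His/GST/MBP tag, then tag-cleaved. PAPS titrated into enzyme with MgCl2 5.0 mM and NaPO4 50 mM, pH 7.2, 25 ± 2 °C. Intrinsic fluorescence read at λex 290–295 nm, λem 345 nm. Dimer 0.05 μM for high-affinity Kd; 3.0 μM for first-site stoichiometry and low-affinity phase; 475 μM for full-site, at λex 297 nm. Triplicates averaged; single-site-per-dimer fit.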"}, "[6]": {"target": "T1, SULT1A1", "assay": "Initial rate kinetics of TAM sulfation", "assay_type": "biochemical"}, "[7]": {"conditions": "acceptor binding to E (no nucleotide), pH 7.2, 25 °C"}, "[8]": {"conditions": "acceptor binding to E·(PAP)2 (TAM: PAP 0.50 mM; 1-HP: PAP 2.0 µM)"}, "[9]": {"conditions": "1-HP as substrate, E·PAP form, [PAPS] 0.30 μM"}, "[10]": {"conditions": "high-affinity PAPS binding site, pH 7.2, 25 °C"}, "[11]": {"conditions": "low-affinity PAPS binding site, dimer pre-equilibrated with PAPS"}},
  "note": "Several values for one entry are separate records, joined by “and”; a condition that tells them apart may be missing. Identical values can stand only once.",
  "data": [
    {"compound": "Oc1ccc2ccc3cccc4ccc1c2c34", "note": "[1-HP, 1-hydroxypyrene]", "values": [
      {"measurement": "Kd", "setting": "[1]; [7]", "result": 8, "unit": "µM"},
      {"measurement": "Kd", "setting": "[1]; [8]", "result": 0.025, "unit": "µM"},
      {"measurement": "kcat", "setting": "[2]; 1-HP as substrate, E·(PAP)2 form, [PAPS] 2.0 μM", "result": "1000 (60) s^–1"},
      {"measurement": "Km", "setting": "[2]; [9]", "result": 0.041, "unit": "µM"},
      {"measurement": "kcat", "setting": "[2]; [9]", "result": "130 (20) s^–1"},
      {"measurement": "effect of PAPS occupancy on Km", "setting": "[2]; 1-HP sulfonation", "result": "not affected by PAPS occupancy"},
      {"measurement": "increase in kcat, doubly vs singly occupied enzyme", "setting": "[2]; 1-HP sulfonation", "result": "~8", "unit": "fold"},
      {"measurement": "increase in turnover of each subunit, doubly vs singly occupied enzyme", "setting": "[2]; 1-HP sulfonation", "result": 4, "unit": "times"}
    ]},
    {"compound": "Nc1ncnc2c1ncn2[C@@H]1O[C@H](COP(=O)(O)O)[C@@H](OP(=O)(O)O)[C@H]1O", "note": "[PAP, 3′,5′-diphosphoadenosine]", "values": [
      {"measurement": "isomerization equilibrium constant, Kiso", "setting": "[3]", "result": 26}
    ]},
    {"compound": "Nc1ncnc2c1ncn2[C@@H]1O[C@H](COP(=O)(O)OS(=O)(=O)O)[C@@H](OP(=O)(O)O)[C@H]1O", "note": "[PAPS, 3′-phosphoadenosine 5′-phosphosulfate]", "values": [
      {"measurement": "kon for the first site, aggregate value halved", "setting": "[4]; corrected for two subunits able to bind the first ligand", "result": 1.0, "unit": "μM^–1 s^–1"},
      {"measurement": "koff", "setting": "[4]; [10]", "result": "0.70 (0.05) s^–1"},
      {"measurement": "kon", "setting": "[4]; [10]", "result": "2.0 (0.1) μM^–1 s^–1"},
      {"measurement": "koff", "setting": "[4]; [11]", "result": "29 (1) s^–1"},
      {"measurement": "kon", "setting": "[4]; [11]", "result": "0.96 (0.01) μM^–1 s^–1"},
      {"measurement": "Kd", "setting": "[4]; high-affinity PAPS binding site", "result": 0.37, "unit": "µM"},
      {"measurement": "Kd", "setting": "[4]; low-affinity PAPS binding site", "result": 30, "unit": "µM"},
      {"measurement": "PAPS binding stoichiometry at the high-affinity site", "setting": "[5]; SULT1A1 3.0 μM dimer (16Kd)", "result": "1.1 ± 0.2 PAPS molecules per dimer and 1.1 ± 0.1 PAPS molecules per dimer"},
      {"measurement": "Kd", "setting": "[5]; high-affinity PAPS binding site, SULT1A1 0.05 μM dimer", "result": 0.37, "unit": "µM"},
      {"measurement": "difference in affinities (Kd) of the two PAPS binding sites", "setting": "[5]; low- vs high-affinity site", "result": 81, "unit": "fold"},
      {"measurement": "Kd", "setting": "[5]; low-affinity PAPS binding site, SULT1A1 3.0 μM dimer", "result": 30, "unit": "µM"}
    ]},
    {"compound": "Nc1ncnc2c1ncn2[C@@H]1O[C@H](COP(=O)(O)O)[C@@H](O)[C@H]1O", "note": "[AMP, Adenosine monophosphate]", "values": [
      {"measurement": "binding to SULT1A1", "setting": "[5]; used in control titrations for inner-filter correction", "result": "does not bind SULT1A1"}
    ]},
    {"compound": "CC/C(=C(\\c1ccc(O)cc1)c1ccc(OCCN(C)C)cc1)c1ccccc1", "note": "[TAM, 4-hydroxytamoxifen]", "values": [
      {"measurement": "Kd", "setting": "[1]; [7]", "result": 0.67, "unit": "µM"},
      {"measurement": "Kd", "setting": "[1]; [8]", "result": "0.68 µM and 0.65 µM"},
      {"measurement": "stoichiometry of binding to E and E·(PAP)2", "setting": "[1]; SULT1A1 10 μM dimer, PAP 0 or 0.50 mM", "result": "2.0 ± 0.1 TAM bound per SULT1A1 dimer"},
      {"measurement": "ratio of Km for the singly and doubly occupied enzyme", "setting": "[6]", "result": 23}
    ]}
  ]
}
